MC4R antagonist: antagonists of human melanocortin 4 receptor (MC4R) | P32245 | AID 540295 | inhibition, % at 6.5 µM | actives 0.48% (n = 360,000) | MC4R-expressing cells, MTII-stimulated cAMP, LANCE TR-FRET;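 active = inhibition above its plate's cutoff, the mean of tested wells on that plate plus 3 SD, cut at about 29% in these data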;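 also: 0% = Melanotan II alone and 100% = Melanotan II plus saturating MCL0020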
Target sequence (P32245 whole entry, looked up): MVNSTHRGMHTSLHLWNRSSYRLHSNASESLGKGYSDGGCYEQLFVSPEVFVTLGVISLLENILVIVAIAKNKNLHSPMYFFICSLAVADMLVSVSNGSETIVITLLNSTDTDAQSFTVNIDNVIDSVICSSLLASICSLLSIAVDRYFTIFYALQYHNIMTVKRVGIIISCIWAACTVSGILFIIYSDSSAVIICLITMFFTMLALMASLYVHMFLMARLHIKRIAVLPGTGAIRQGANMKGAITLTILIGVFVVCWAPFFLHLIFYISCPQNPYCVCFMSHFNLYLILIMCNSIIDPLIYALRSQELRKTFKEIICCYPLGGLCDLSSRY
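System: U2OS-MC4R stable cell line; Technique: Eu-cAMP/anti-cAMP TR-FRET, emission 671 nm; Repeats: single well per compound; Also added: Melanotan II; Dosing: one concentration, 6.5 µM nominal; Schedule: 30-min compound, 1-h challenge, 1-h detection, room temperature.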
NR2E3 ag-1: agonists of human NR2E3 nuclear receptor | Q9Y5X4 | CHO-S Gal4-NCOR/VP16-NR2E3 two-hybrid, luciferase | inhibition of corepressor binding, % at 3.98 µM | actives 0.35% (n = 360,000) | AID 602229;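 active = inhibition above the mean of all tested compounds plus 3 SD, cut at about 70% in these data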;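 also: 0% = DMSO with NR2E3 transfected cells and 100% = cells lacking NR2E3 construct; higher means lower luciferase signal from less NR2E3 corepressor binding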
Target sequence (Q9Y5X4 whole entry, looked up, the tested form may be a part): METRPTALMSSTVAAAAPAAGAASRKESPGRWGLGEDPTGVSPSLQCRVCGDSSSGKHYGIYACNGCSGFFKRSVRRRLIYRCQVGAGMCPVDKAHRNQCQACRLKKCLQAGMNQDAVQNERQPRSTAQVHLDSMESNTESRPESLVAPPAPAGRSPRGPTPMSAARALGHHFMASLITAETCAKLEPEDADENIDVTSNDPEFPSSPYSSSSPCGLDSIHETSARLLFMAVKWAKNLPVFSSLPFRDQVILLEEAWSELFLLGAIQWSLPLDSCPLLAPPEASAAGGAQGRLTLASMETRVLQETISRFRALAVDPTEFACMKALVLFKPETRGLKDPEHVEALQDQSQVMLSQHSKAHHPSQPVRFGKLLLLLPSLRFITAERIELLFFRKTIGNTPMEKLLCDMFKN
Rev-erbA mod: Rev-erb alpha (human) modulation. P20393. Rev-erbα–FITC-DNA binding, fluorescence polarization, 90 min. activity, % at 10 µM. actives 0.79% (n = 370,000). AID 1259318;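 active = activity above about 14%, limit read from the data; passing the limit was not always enough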;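 also: 0% = DMSO wells with 35 nM protein and 100% = DMSO wells with 750 nM protein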
PG9 binder: PG9 antibody binding by small molecule | TR-FRET gp120-PG9 antibody binding | inhibition, % at 6.7 µM | actives 0.43% (n = 360,000) | AID 624416; in the data active = inhibition above about 8.5%
NR2E3 ag-2: agonists of human nuclear receptor NR2E3; Q9Y5X4; GST-NR2E3/biotin-RetCOR TR-FRET, 1536-well; inhibition of corepressor binding, % at 4.78 µM; actives 0.12% (n = 320,000); AID 2300;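 active = percent inhibition above the cutoff of mean plus 3 SD of all tested compounds, set per screening campaign, cut at about 20% in these data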;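 also: 0% = DMSO wells and 100% = biotin wells as full block of FRET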
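Material: NR2E3–RetCOR corepressor complex / Incubation: Compound–protein incubation for 5 h at 4 °C / Dosing: compound at 4.8 µM, single dose / Detection: time-resolved FRET / Benchmarks: high control biotin, low control 0.6% DMSO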
MC4R ag barr: human MC4R agonism via beta-arrestin; activation, % at 8.9 µM; actives 0.98% (n = 360,000); U2OS MC4R beta-arrestin complementation, luminescence; percent of melanotan II response, DMSO zero;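 active = activation above a per-plate cutoff, the mean activation of sample wells on that plate plus 3 SD, cut at about 8% in these data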
Rev-erbA confirm: confirmation of modulators of human Rev-erb alpha DNA binding | shares compounds with Rev-erbA mod | Rev-erb alpha FITC-DNA binding, fluorescence polarization, 90 min | activation, % at 25 µM | actives 61% (n = 3,000);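 active = activation at or above a set limit, or at least 3 SD above the negative control mean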;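 also: 0% = 35 nM protein with DMSO and 100% = 750 nM protein high control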
RORg DNA counter: RORgamma DNA-binding activity, dose-response counter-screen; shares compounds with Rev-erbA mod; purified RORgamma protein-FITC-DNA binding, fluorescence polarization; IC50, µM; actives 8% (n = 910);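 active = Compounds whose fitted half-maximal concentration for disrupting protein-DNA binding is below 10 micromolar; the record names Rev-erb in its text, so the target is in doubt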
Starred values were filed as active, the others as inactive; i = inactive; nt = no result given. In the library only some 2.7% were active in any assay of this set; here they are far more common.

SMILES	MC4R antagonist	NR2E3 ag-1	Rev-erbA mod	PG9 binder	NR2E3 ag-2	MC4R ag barr	Rev-erbA confirm	others
Cc1ccc(S(=O)(=O)N(C)CC(=O)OCC(=O)c2c(N)n(C)c(=O)n(C)c2=O)cc1	10.8	-3.6	-2.2	3.4	2.7	0.3	nt
O=C(Nc1ccccc1)c1cccc(-c2nnc(-c3ccccc3)o2)c1	0.8	-92.9	30.4*	1.0	-0.5	0.1	10.3
O=C1N/C(=C/c2ccc(N3CCOCC3)o2)C(=O)N1c1ccccc1	-0.4	18.2	-1.4	-3.2	1.2	-2.6	nt
Cc1ccc2nc(NCCc3ccc(Cl)cc3)c3nncn3c2c1	-8.7	-8.4	28.0*	-2.4	-2.7	-1.8	8.4
O=C(O)CSc1nc2c(c(C(F)(F)F)n1)CCc1ccccc1-2	1.6	12.1	3.2	-3.2	4.2	-1.0	nt
Cc1ccc(OCc2ccc(C(=O)NN)o2)c([N+](=O)[O-])c1	-10.2	-54.3	-0.8	-0.9	1.2	6.6	nt
CC(=O)Nc1ccc2nc(NC(=O)COc3ccccc3)sc2c1	8.8	-22.6	2.6	-0.1	0.6	-2.3	nt
COc1ccc(C(C)=O)cc1CSc1nc2ccccc2c(=O)n1-c1cccc(C)c1	9.5	-20.7	38.8*	-0.6	-1.5	-1.0	36.0*	RORg DNA counter=9.42*
Cc1cc(C)n2nc(SC(C)C(=O)N3CCCC3)nc2n1 (centres undefined)	0.3	20.6	3.1	-1.7	nt	0.8	nt
COc1ccc(NC(=O)c2ccc(C(=O)c3cc(OC)ccc3OC)cc2)cc1	6.0	1.9	46.0*	nt	3.6	1.6	33.5*	RORg DNA counter=>40
Cc1ccc(C)c(OCCn2cc(C(=O)O)c3ccccc32)c1	9.6	-25.5	-3.5	1.2	-0.7	1.1	nt
COCCNC(=S)N1CCc2cc(OC)c(OC)cc2C1c1cccs1 (centres undefined)	-0.9	-18.4	1.8	-0.2	-1.8	-2.5	nt
O=C(/C=C/c1ccc(OCCCF)cc1)Nc1ccnc(-c2cccnc2)n1	12.0	-1.7	24.3*	8.3	-1.3	0.0	22.0*
COc1cc(-c2nc(-c3ccc(Br)o3)no2)cc(OC)c1OC	2.0	-10.0	27.2*	-0.5	2.7	-0.6	8.4
CCOC(=O)c1c(-c2ccc(OC)cc2)oc2c1C(OC(C)=O)CCC2 (centres undefined)	nt	-45.0	1.6	0.2	nt	nt	nt
Cc1ccc(S(=O)(=O)N2CCOCC2)cc1C(=O)NCC1CCCO1 (centres undefined)	1.5	25.9	5.8	-1.0	-3.0	-0.7	nt
Cc1ccccc1NC(=O)CSc1nc(N)c(C#N)c(-c2cccs2)c1C#N	-4.4	16.3	126.1*	72.2*	18.4	1.2	95.3*
COC(=O)N/N=C/c1ccc(Oc2ccccc2)cc1	0.5	-55.8	4.3	-1.6	-0.6	0.2	nt
O=C(CSc1ncnc2c1sc1ccccc12)Nc1ccc(Br)cc1	16.3	-8.7	293.1*	-1.4	-2.1	0.7	195.4*	RORg DNA counter=>40
CCN(CC)S(=O)(=O)c1ccc(N2CCCCC2)c(NC(=O)C2CSC3(C)CCC(=O)N23)c1 (centres undefined)	1.2	-33.4	30.6*	0.2	nt	-2.0	47.1*	RORg DNA counter=>40
C=CCN1C(=O)/C(=C\C=C2\N(C)c3ccccc3C2(C)C)SC1=S	-4.9	-32.7	24.6*	-1.1	0.9	-1.0	38.5*	RORg DNA counter=>40
Cn1c(=O)c2c(nc3n2CC(CO)O3)n(C)c1=O (centres undefined)	7.2	0.3	-7.1	-3.0	0.1	-0.9	nt
O=c1oc2ccccc2n1CSc1nc2ccccc2s1	5.3	-117.4	18.0*	-0.5	-1.8	-0.2	19.7*
Cc1cc(C)c2c(n1)sc1c(-c3ccccc3)c(C#N)c(N)nc12	-6.0	-2.5	23.1*	3.3	0.8	3.5	4.2
O=C(Nc1ccc2c(c1)OCO2)c1cc(-c2cccc(O)c2)on1	-0.9	-47.7	9.9	-0.6	3.8	-2.8	nt
SMILES	MC4R antagonist	NR2E3 ag-1	Rev-erbA mod	PG9 binder	NR2E3 ag-2	MC4R ag barr	Rev-erbA confirm	others
CCOc1ccc(S(=O)(=O)c2c[nH]c3ccc(C)cc3c2=O)cc1	3.9	9.1	30.6*	-0.6	0.8	-1.6	19.8*
Cc1ccc(COc2ccc(-c3nnco3)cc2)cc1	4.2	-122.2	-3.8	0.0	-0.5	-0.8	nt
COCCCNc1nc2c(-c3ccc(C)cc3)nnn2c2ccccc12	-2.0	-90.2	64.7*	6.8	4.3	3.5	35.3*	RORg DNA counter=i
O=C(CSc1nnc(-c2cccnc2)o1)Nc1cccc(Cl)c1	20.2	-17.8	0.3	0.7	2.1	-0.6	nt
COc1ccc(-n2ncc3c(N4CCC(C)CC4)ncnc32)cc1	7.5	-85.7	-4.2	1.3	0.3	-0.2	nt
COc1ccc(N2CCN(CCCNC(=O)C3CCCN(S(=O)(=O)c4c(C)n[nH]c4C)C3)CC2)cc1 (centres undefined)	14.2	13.0	-0.2	1.2	-0.4	-1.7	nt
O=C(Nc1ccc(S(=O)(=O)C(F)F)cc1)c1ccc2c(=O)n3c(nc2c1)CCC3	6.5	16.2	20.4*	1.8	1.5	-4.1	9.2
COC(=O)c1sc(NC(=S)NC(=O)c2ccccc2F)nc1C	-1.8	-108.8	43.2*	2.5	2.5	-1.7	-0.4
COc1ccc(NC(=O)CCCn2cc([N+](=O)[O-])cn2)cc1	6.8	10.5	25.7*	2.0	-1.1	-1.5	-0.4
CCc1ccc(C(=O)COC(=O)c2ccc(-c3nnc(-c4ccccc4)o3)cc2)cc1	-1.4	-36.3	23.5*	-2.6	-3.0	-0.8	8.5
CCN(CC)S(=O)(=O)c1ccc2[nH]cc(C(=O)NCCCN3CCCCC3C)c(=O)c2c1 (centres undefined)	-3.2	-10.1	26.9*	-1.2	5.3	-0.8	2.1
CCc1nnc(NC(=O)CSc2nnc(-c3ccccc3NC(=O)c3ccccc3)o2)s1	10.8	3.2	28.0*	0.5	2.3	-0.5	7.5
Cc1ccc(NC(=S)/N=C(\N)Nc2nc(C)c3cc(C)c(C)cc3n2)cc1C	4.5	-12.5	27.1*	-1.8	-1.1	0.8	-1.0
Cc1cc(-c2csc3nc[nH]c(=S)c23)cc(C)c1C	13.0	32.2	61.2*	-0.1	0.7	-3.4	62.3*	RORg DNA counter=>40
COc1cc(-c2cc(C(=O)O)c3cc4c(cc3n2)OCCO4)cc(OC)c1OC	0.8	-12.1	4.5	1.1	-1.1	-0.6	nt
CCCCn1c(Cc2ccccc2)nnc1SCC(=O)Nc1cc(C)on1	10.5	-29.6	1.9	1.5	6.3	-1.7	nt
COc1cccc(OC)c1C(=O)NNC(=O)c1ccccc1-n1cccc1	-7.5	34.6	-3.5	0.3	0.4	-2.1	nt

Bioassay records (PubChem BioAssay)
